Results reported in ChEMBL document CHEMBL4819117, “Probing cytochrome P450 (CYP) bioactivation with chloromethylindoline bioprecursors derived from the duocarmycin family of compounds” (Bioorg Med Chem, 2021).

What was measured:
[1] = system: EJ; experiment: Antiproliferative activity against human EJ138 cells deficit in CYPs assessed as inhibition of cell growth after 96 hrs by MTT assay; type: functional, cell-based
Summary of the method: (§1)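 Cells kept as monolayers at 37 °C in 5% CO2: EJ-138 and RT112 in RPMI 1640 with 10% FBS, sodium pyruvate and 2 mM L-glutamine; CHO and CHO-1A1 in DMEM. Compounds were taken from DMSO stocks into medium over 0.001–100 μM, with final DMSO ≤0.1%. Exposure lasted 96 h, then MTT read-out. IC50 values are mean ± SD of at least three independent assays.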

[2] = system: RT-112; experiment: Antiproliferative activity against human RT112 cells proficient in CYP1A1 assessed as inhibition of cell growth after 96 hrs by MTT assay; type: functional, cell-based; conditions: RT-112, 96 h; summary of the method: as §1
[3] = system: CHO; experiment: Antiproliferative activity against wild type chinese hamster CHO cells deficit in CYPs assessed as inhibition of cell growth after 96 hrs by MTT assay; type: functional, cell-based; conditions: Cricetulus griseus; summary of the method: as §1
[4] = system: CHO; experiment: Antiproliferative activity against chinese hamster CHO cells transfected with CYP1A1 assessed as inhibition of cell growth after 96 hrs by MTT assay; type: functional, cell-based; conditions: Cricetulus griseus; summary of the method: as §1
[5] = system: EJ; experiment: Antiproliferative activity against human EJ138 cells assessed as inhibition of cell growth preincubated for 1 hr with CYP null bactosomes measured after 96 hrs by MTT assay; type: functional, cell-based
Summary of the method: (§2)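 Compound (50 μM) incubated 1 h at 37 °C with 20 pmol CYP bactosomes (CYP null, 1A1, 1A2, 1B1 or 3A4) in 2 mM NADPH, 1 mM MgCl₂, Tris-HCl pH 7.4. Metabolites were extracted with acetonitrile, centrifuged, and the supernatant dried and taken up in DMSO. EJ138 cells were exposed 96 h and growth read by MTT assay.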

[6] = system: EJ; experiment: Antiproliferative activity against human EJ138 cells assessed as inhibition of cell growth preincubated for 1 hr with human CYP1A1 expressing bactosomes measured after 96 hrs by MTT assay; type: functional, cell-based; summary of the method: as §2
[7] = system: EJ; experiment: Antiproliferative activity against human EJ138 cells assessed as inhibition of cell growth preincubated for 1 hr with human CYP1A2 expressing bactosomes measured after 96 hrs by MTT assay; type: functional, cell-based; summary of the method: as §2
[8] = system: EJ; experiment: Antiproliferative activity against human EJ138 cells assessed as inhibition of cell growth preincubated for 1 hr with human CYP1B1 expressing bactosomes measured after 96 hrs by MTT assay; type: functional, cell-based; summary of the method: as §2
[9] = system: EJ; experiment: Antiproliferative activity against human EJ138 cells assessed as inhibition of cell growth preincubated for 1 hr with human CYP3A4 expressing bactosomes measured after 96 hrs by MTT assay; type: functional, cell-based; summary of the method: as §2
[10] = Drug metabolism in Wistar rat liver microsomes assessed as CYP-mediated metabolite M16 formation at 0.5 to 23.5 uM prewarmed for 5 mins followed by NADPH addition and measured after 30 mins by HPLC-fluorescence detector analysis; type: ADME; conditions: 35 min, dose 0.5-23.5 µM
[11] = system: Cytochrome P450; experiment: Drug metabolism in human liver microsomes assessed as CYP-mediated metabolite M16 formation at 0.5 to 23.5 uM prewarmed for 5 mins followed by NADPH addition and measured after 30 mins by HPLC-fluorescence detector analysis; type: ADME; conditions: 35 min, dose 0.5-23.5 µM
[12] = system: EJ; experiment: Potentiation factor, ratio of IC50 for antiproliferative activity against human EJ138 cells preincubated for 1 hr with CYP null bactosomes to IC50 for antiproliferative activity against human EJ138 cells preincubated for 1 hr with human CYP1A1 expressing bactosomes; type: functional
Summary of the method: (§3)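 Potentiation factor = IC₅₀ in EJ138 given control (CYP null) bactosome extract ÷ IC₅₀ with the named CYP isoform extract. Extracts came from 1 h, 37 °C incubations of 50 μM compound with 20 pmol bactosomes plus 2 mM NADPH, 1 mM MgCl₂, Tris-HCl pH 7.4. Cells were exposed 96 h and read by MTT.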

[13] = system: EJ; experiment: Potentiation factor, ratio of IC50 for antiproliferative activity against human EJ138 cells preincubated for 1 hr with CYP null bactosomes to IC50 for antiproliferative activity against human EJ138 cells preincubated for 1 hr with human CYP1A2 expressing bactosomes; type: functional; summary of the method: as §3
[14] = system: EJ; experiment: Potentiation factor, ratio of IC50 for antiproliferative activity against human EJ138 cells preincubated for 1 hr with CYP null bactosomes to IC50 for antiproliferative activity against human EJ138 cells preincubated for 1 hr with human CYP1B1 expressing bactosomes; type: functional; summary of the method: as §3
[15] = system: EJ; experiment: Potentiation factor, ratio of IC50 for antiproliferative activity against human EJ138 cells preincubated for 1 hr with CYP null bactosomes to IC50 for antiproliferative activity against human EJ138 cells preincubated for 1 hr with human CYP3A4 expressing bactosomes; type: functional; summary of the method: as §3
[16] = biological target: T1, Cytochrome P450 1A1 (Homo sapiens, UniProt P04798); experiment: Drug metabolism assessed as human CYP1A1 expressed in bactosomes assessed as metabolite M2 with m/z 357.1 formation measured after 1 hr by LC-MS analysis; type: ADME; conditions: recombinant enzyme
T1 sequence (P04798 whole entry): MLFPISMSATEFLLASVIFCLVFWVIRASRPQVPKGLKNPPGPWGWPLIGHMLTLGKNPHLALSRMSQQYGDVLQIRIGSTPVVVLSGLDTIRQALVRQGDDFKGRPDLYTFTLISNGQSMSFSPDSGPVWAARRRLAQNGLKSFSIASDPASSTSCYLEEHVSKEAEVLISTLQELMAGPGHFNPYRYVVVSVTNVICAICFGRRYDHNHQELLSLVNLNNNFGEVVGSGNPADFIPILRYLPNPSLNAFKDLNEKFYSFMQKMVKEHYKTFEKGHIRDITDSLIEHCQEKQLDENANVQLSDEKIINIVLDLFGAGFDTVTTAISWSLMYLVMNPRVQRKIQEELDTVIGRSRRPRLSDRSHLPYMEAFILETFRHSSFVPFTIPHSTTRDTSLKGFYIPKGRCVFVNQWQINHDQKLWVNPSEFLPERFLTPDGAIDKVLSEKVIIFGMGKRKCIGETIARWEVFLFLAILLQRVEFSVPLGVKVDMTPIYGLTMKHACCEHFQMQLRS

[17] = biological target: T1, Cytochrome P450 1A1; experiment: Drug metabolism assessed as human CYP1A1 expressed in bactosomes assessed as metabolite M3 with m/z 339.1 formation measured after 1 hr by LC-MS analysis; type: ADME; conditions: recombinant enzyme
[18] = biological target: T1, Cytochrome P450 1A1; experiment: Drug metabolism assessed as human CYP1A1 expressed in bactosomes assessed as (3-(chloromethyl)-6-hydroxyindolin-1-yl)(5-methoxy-1H-indol-2-yl)methanone formation measured after 1 hr by LC-MS analysis; type: ADME; conditions: recombinant enzyme
[19] = biological target: T2, Cytochrome P450 1A2 (Homo sapiens, UniProt P05177); experiment: Drug metabolism assessed as human CYP1A2 expressed in bactosomes assessed as (3-(chloromethyl)-6-hydroxyindolin-1-yl)(5-methoxy-1H-indol-2-yl)methanone formation measured after 1 hr by LC-MS analysis; type: ADME; conditions: recombinant enzyme
T2 sequence (P05177 whole entry): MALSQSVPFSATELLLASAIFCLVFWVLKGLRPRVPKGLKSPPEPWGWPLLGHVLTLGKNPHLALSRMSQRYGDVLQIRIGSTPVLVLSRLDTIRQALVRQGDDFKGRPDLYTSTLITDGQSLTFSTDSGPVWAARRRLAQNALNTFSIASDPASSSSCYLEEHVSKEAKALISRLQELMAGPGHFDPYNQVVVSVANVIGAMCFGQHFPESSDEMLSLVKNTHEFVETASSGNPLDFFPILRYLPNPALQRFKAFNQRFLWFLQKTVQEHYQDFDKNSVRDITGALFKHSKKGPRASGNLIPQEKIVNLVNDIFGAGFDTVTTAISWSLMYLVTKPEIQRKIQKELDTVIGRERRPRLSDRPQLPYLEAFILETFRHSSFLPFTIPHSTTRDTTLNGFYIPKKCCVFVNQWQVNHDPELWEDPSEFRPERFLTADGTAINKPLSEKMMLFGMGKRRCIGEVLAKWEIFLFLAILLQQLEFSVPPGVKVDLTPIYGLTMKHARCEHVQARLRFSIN

[20] = biological target: T1, Cytochrome P450 1A1; experiment: Drug metabolism assessed as recombinant human CYP1A1-mediated metabolite M2 with m/z 357.1 formation at 50 uM incubated for 1 hr in presence of reconstituted protein system by LC-MS analysis; type: ADME; conditions: recombinant enzyme
Summary of the method: (§4)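 Substrate (50 μM) incubated at 37 °C with human recombinant CYP1A1 in a reconstituted system: NADPH cytochrome P450 reductase, freshly prepared DLPC (240 μM), 100 mM potassium phosphate pH 7.4. Reaction was started with NADPH (1 mM final) and aliquots quenched into dichloromethane over 60 min. Metabolites were profiled by HPLC with photodiode array and ESI⁺ quadrupole MS.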

[21] = biological target: T1, Cytochrome P450 1A1; experiment: Drug metabolism assessed as recombinant human CYP1A1-mediated metabolite M3 with m/z 339.1 formation at 50 uM incubated for 1 hr in presence of reconstituted protein system by LC-MS analysis; type: ADME; conditions: recombinant enzyme; summary of the method: as §4
[22] = biological target: T1, Cytochrome P450 1A1; experiment: Drug metabolism assessed as recombinant human CYP1A1-mediated metabolite M4 with m/z 327.1 formation at 50 uM incubated for 1 hr in presence of reconstituted protein system by LC-MS analysis; type: ADME; conditions: recombinant enzyme; summary of the method: as §4
[23] = biological target: T1, Cytochrome P450 1A1; experiment: Drug metabolism assessed as recombinant human CYP1A1-mediated metabolite M5 with m/z 355.1 formation at 50 uM incubated for 1 hr in presence of reconstituted protein system by LC-MS analysis; type: ADME; conditions: recombinant enzyme; summary of the method: as §4
[24] = biological target: T1, Cytochrome P450 1A1; experiment: Drug metabolism assessed as recombinant human CYP1A1-mediated metabolite M6 with m/z 373.1 formation at 50 uM incubated for 1 hr in presence of reconstituted protein system by LC-MS analysis; type: ADME; conditions: recombinant enzyme; summary of the method: as §4
[25] = Drug metabolism in Wistar rat liver microsomes assessed as CYP-mediated metabolite M22 formation at 0.5 to 23.5 uM prewarmed for 5 mins followed by NADPH addition and measured after 30 mins by HPLC-fluorescence detector analysis; type: ADME; conditions: 35 min, dose 0.5-23.5 µM
[26] = Drug metabolism in Wistar rat liver microsomes assessed as CYP-mediated metabolite M23 formation at 0.5 to 23.5 uM prewarmed for 5 mins followed by NADPH addition and measured after 30 mins by HPLC-fluorescence detector analysis; type: ADME; conditions: 35 min, dose 0.5-23.5 µM
[27] = system: Cytochrome P450; experiment: Drug metabolism in human liver microsomes assessed as CYP-mediated metabolite M22 formation at 0.5 to 23.5 uM prewarmed for 5 mins followed by NADPH addition and measured after 30 mins by HPLC-fluorescence detector analysis; type: ADME; conditions: 35 min, dose 0.5-23.5 µM
[28] = system: Cytochrome P450; experiment: Drug metabolism in human liver microsomes assessed as CYP-mediated metabolite M23 formation at 0.5 to 23.5 uM prewarmed for 5 mins followed by NADPH addition and measured after 30 mins by HPLC-fluorescence detector analysis; type: ADME; conditions: 35 min, dose 0.5-23.5 µM
[29] = Selectivity ratio of IC50 for antiproliferative activity against wild type chinese hamster CHO cells deficit in CYPs to IC50 for antiproliferative activity against chinese hamster CHO cells transfected with CYP1A1 by MTT assay; type: functional, Cricetulus griseus
Summary of the method: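 CHO wild-type and CYP1A1-transfected CHO cells were grown in DMEM at 37 °C, 5% CO₂. Compounds from DMSO stocks were tested at 0.001–100 μM, final DMSO ≤0.1%, for 96 h, then MTT. Ratio = CHOwt IC₅₀ / CHO1A1 IC₅₀; IC₅₀ values are mean ± SD of at least three independent assays.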

Q: What does the source list for `CC(C)(C)OC(=O)N1CC(CCl)c2ccc(O)cc21` (stereo not drawn)?
A: IC50 [1]: 8.1 µM; IC50 [2]: 11.1 µM; IC50 [3]: 7.3 µM; IC50 [4]: 6.5 µM

Q: Which IC50 [1] does the source give for `COc1ccc2[nH]c(C(=O)N3CC(CCl)c4ccccc43)cc2c1` (stereo not drawn) here?
A: 15 µM

Q: What about the IC50 [2] of the same compound?
A: 8.04 µM

Q: And the IC50 [3]?
A: 11.4 µM

Q: And the IC50 [4]?
A: 1.2 µM

Q: And the IC50 [5]?
A: 17.2 µM

Q: And the IC50 [6]?
A: 2500 nM

Q: And the IC50 [7]?
A: 1900 nM

Q: What about the IC50 [8] of the same compound?
A: 13.5 µM

Q: What about the IC50 [9] of the same compound?
A: 19.8 µM

Q: What about the Drug metabolism [10] of the same compound?
A: Metabolite_Detected

Q: What about the Drug metabolism [11] of the same compound?
A: Metabolite_Detected

Q: What about the “Ratio IC50” value [12] of the same compound?
A: 6.9

Q: What about the “Ratio IC50” value [13] of the same compound?
A: 9.1

Q: And the “Ratio IC50” value [14]?
A: 1.3

Q: What about the “Ratio IC50” value [15] of the same compound?
A: 0.9

Q: What about the Drug metabolism [16] of the same compound?
A: Metabolite_Detected

Q: What about the Drug metabolism [17] of the same compound?
A: Metabolite_Detected

Q: And the Drug metabolism [18]?
A: Metabolite_Notdetected

Q: What about the Drug metabolism [19] of the same compound?
A: Metabolite_Notdetected

Q: And the Drug metabolism [20]?
A: Metabolite_Detected

Q: And the Drug metabolism [21]?
A: Metabolite_Detected

Q: What about the Drug metabolism [22] of the same compound?
A: Metabolite_Detected

Q: And the Drug metabolism [23]?
A: Metabolite_Detected

Q: What about the Drug metabolism [24] of the same compound?
A: Metabolite_Detected

Q: What about the Drug metabolism [25] of the same compound?
A: Metabolite_Detected

Q: What about the Drug metabolism [26] of the same compound?
A: Metabolite_Detected

Q: What about the Drug metabolism [27] of the same compound?
A: Metabolite_Detected

Q: And the Drug metabolism [28]?
A: Metabolite_Detected

Q: And the “Ratio IC50” value [29]?
A: 10
